Data on eight compounds can be found in ChEMBL document CHEMBL1159324, “Bioactive isomalabaricane triterpenes from the marine sponge Rhabdastrella globostellata” (J Nat Prod, 2002).

Format in all cases: functional, cell-based
What all share (details): HCT-116, 48 h

In assay [1] the test system is HCT-116. The assay is described as follows: Cytotoxicity against P53+ wild type human HCT116 cells after 48 hrs by MTS assay. In short, it runs like this:
(§1)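 HCT116 colon tumour lines (wild type and isogenic p53- or p21-deficient, p21 disrupted by homologous recombination) grown in McCoy's 5A with 10% FBS, penicillin/streptomycin, L-glutamine and sodium pyruvate at 37 °C, 5% CO2. Seeded per well at 3000 (p53+, p53-), 4000 (p21+) or 6000 (p21-) cells. After 24 h, medium was replaced. Cells were exposed to varying concentrations for 48 h, and MTS bioreduction was read at 490 nm.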
In general terms: Formazan colour is commonly taken as a measure of viable cells.

The subject of assay [2] is HCT-116. The assay is described as follows: Cytotoxicity against P21 deficient human HCT116 cells after 48 hrs by MTS assay. A digest of the protocol:
as §1

Assay [3] relates to HCT-116. The assay is described as follows: Cytotoxicity against P21+ wild type human HCT116 cells after 48 hrs by MTS assay. A digest of the protocol:
as §1

The test system of assay [4] is HCT-116. The assay is described as follows: Cytotoxicity against P53 deficient human HCT116 cells after 48 hrs by MTS assay. A digest of the protocol:
as §1

As usually defined, the IC50 is the concentration that gives 50% inhibition.

For `CC(/C=C/C=C(\C)c1ccc(C)c(=O)o1)=C1/C(=O)C[C@H]2[C@@]3(C)CCC(=O)C(C)(C)[C@@H]3CC[C@]12C` [STELLETTIN B], the concentration for half-maximal inhibition (IC50) with HCT-116 [1] turned out to be 7.25 µM; with HCT-116 [2] it was 0.043 µM; with HCT-116 [3], 0.65 µM; in the assay on HCT-116 [4], 8.23 µM.

Consider `CC(/C=C/C=C(C)/C=C/C=C(\C)C(=O)O)=C1/C(=O)C[C@H]2[C@@]3(C)CCC(=O)C(C)(C)[C@@H]3CC[C@]12C` [STELLETIN E], for which the 50% inhibitory concentration (IC50) was more than 5.39 µM with HCT-116 [1], 0.039 µM in the assay with HCT-116 [2], 4.57 µM with HCT-116 [3] and more than 5.39 µM in the assay with HCT-116 [4].

As for `C\C(=C/C=C/C(C)=C1/C(=O)C[C@H]2[C@@]3(C)CCC(=O)C(C)(C)[C@@H]3CC[C@]12C)c1ccc(C)c(=O)o1` [STELLETIN A], the half-maximal inhibitory concentration (IC50) in the assay on HCT-116 [2] came out at 0.26 µM; in the assay with HCT-116 [3] it was 4.46 µM.

For the compound `CC(=O)O[C@H]1CC[C@@]2(C)[C@@H](CC[C@]3(C)/C(=C(C)/C=C/C=C(C)/C=C/C=C(\C)C(=O)O)C(=O)C[C@@H]23)C1(C)C`, the results for the concentration for half-maximal inhibition (IC50) in the assay with HCT-116 [2] and in the assay on HCT-116 [3] were 3.86 µM and more than 4.92 µM, respectively.

On to `CC(=O)O[C@H]1CC[C@@]2(C)[C@@H](CC[C@]3(C)/C(=C(C)/C=C/C=C(\C)c4ccc(C)c(=O)o4)C(=O)C[C@@H]23)C1(C)C` [STELLETTIN D], for which the 50% inhibitory concentration (IC50) turned out to be 0.31 µM with HCT-116 [2] and 0.43 µM with HCT-116 [3].

Turning to `CC(=O)O[C@H]1CC[C@@]2(C)[C@@H](CC[C@]3(C)\C(=C(C)/C=C/C=C(\C)c4ccc(C)c(=O)o4)C(=O)C[C@@H]23)C1(C)C` [STELLETTIN C], the concentration for half-maximal inhibition (IC50) in the assay on HCT-116 [2] was 0.3 µM; with HCT-116 [3], 2.45 µM.

For the compound `CC(/C=C/C=C(\C)C(=O)O)=C\C=C\C(C)=C1\C(=O)C[C@H]2[C@@]3(C)CCC(=O)C(C)(C)[C@@H]3CC[C@]12C` [RHABDASTRELLIC ACID A], the IC50 with HCT-116 [2] was 3.49 µM; with HCT-116 [3], more than 5.39 µM.

Consider `CC(=O)O[C@H]1CC[C@@]2(C)[C@@H](CC[C@]3(C)\C(=C(C)/C=C/C=C(C)/C=C/C=C(\C)C(=O)O)C(=O)C[C@@H]23)C1(C)C`, for which the IC50 is 3.98 µM in the assay with HCT-116 [2] and more than 4.92 µM in the assay with HCT-116 [3].
